KCNK9 block – human KCNK9 channel inhibition. Q9NPC2. HEK293 KCNK9, FluxOR thallium flux fluorescence; active compounds read low. B-score at 10 µM. hit rate 1.2% among 310,000. AID 488922;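 active means ratio B-score over 3 SD below the library mean, with starting fluorescence within 5 SD of its mean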;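 further: negative B-score means less thallium flux so channel inhibition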
KCNQ1 inh – blocks the human KCNQ1 potassium channel; P51787; CHO-K1 KCNQ1, FluxOR thallium flux fluorescence; active compounds read high; B-score at 10 µM; hit rate 1.3% among 310,000; AID 2642;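 active means compounds whose thallium flux B-score, printed positive for inhibition, exceeds three library SD while starting fluorescence stays within three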;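 further: channel opened by potassium depolarization with thallium stimulus after 20 min compound exposure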
KCNK3 block – human KCNK3 channel inhibition, primary screen. B-score at 10 µM. O14649. CHO-KCNK3 thallium flux, FluxOR fluorescence; active compounds read low. hit rate 0.84% among 340,000;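 active means B-score under library mean minus 4 SD, starting fluorescence ratio at most library mean plus 5 SD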;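 further: more negative B-score means stronger inhibition of thallium flux through KCNK3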
hERG protect – hERG (human) protection from proarrhythmic block; AID 1511; CHO-hERG, FluxOR thallium flux, dofetilide IC70 present; hit rate 0.51% among 310,000; Q12809; activation (rescue from dofetilide block), less the hit threshold, % at 10 µM;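 active means activation above the mean of controls blocked by dofetilide plus 5 SD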;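 further: thallium influx through hERG after potassium depolarization seen as dye fluorescence rise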
Target sequence (Q12809 whole entry, looked up): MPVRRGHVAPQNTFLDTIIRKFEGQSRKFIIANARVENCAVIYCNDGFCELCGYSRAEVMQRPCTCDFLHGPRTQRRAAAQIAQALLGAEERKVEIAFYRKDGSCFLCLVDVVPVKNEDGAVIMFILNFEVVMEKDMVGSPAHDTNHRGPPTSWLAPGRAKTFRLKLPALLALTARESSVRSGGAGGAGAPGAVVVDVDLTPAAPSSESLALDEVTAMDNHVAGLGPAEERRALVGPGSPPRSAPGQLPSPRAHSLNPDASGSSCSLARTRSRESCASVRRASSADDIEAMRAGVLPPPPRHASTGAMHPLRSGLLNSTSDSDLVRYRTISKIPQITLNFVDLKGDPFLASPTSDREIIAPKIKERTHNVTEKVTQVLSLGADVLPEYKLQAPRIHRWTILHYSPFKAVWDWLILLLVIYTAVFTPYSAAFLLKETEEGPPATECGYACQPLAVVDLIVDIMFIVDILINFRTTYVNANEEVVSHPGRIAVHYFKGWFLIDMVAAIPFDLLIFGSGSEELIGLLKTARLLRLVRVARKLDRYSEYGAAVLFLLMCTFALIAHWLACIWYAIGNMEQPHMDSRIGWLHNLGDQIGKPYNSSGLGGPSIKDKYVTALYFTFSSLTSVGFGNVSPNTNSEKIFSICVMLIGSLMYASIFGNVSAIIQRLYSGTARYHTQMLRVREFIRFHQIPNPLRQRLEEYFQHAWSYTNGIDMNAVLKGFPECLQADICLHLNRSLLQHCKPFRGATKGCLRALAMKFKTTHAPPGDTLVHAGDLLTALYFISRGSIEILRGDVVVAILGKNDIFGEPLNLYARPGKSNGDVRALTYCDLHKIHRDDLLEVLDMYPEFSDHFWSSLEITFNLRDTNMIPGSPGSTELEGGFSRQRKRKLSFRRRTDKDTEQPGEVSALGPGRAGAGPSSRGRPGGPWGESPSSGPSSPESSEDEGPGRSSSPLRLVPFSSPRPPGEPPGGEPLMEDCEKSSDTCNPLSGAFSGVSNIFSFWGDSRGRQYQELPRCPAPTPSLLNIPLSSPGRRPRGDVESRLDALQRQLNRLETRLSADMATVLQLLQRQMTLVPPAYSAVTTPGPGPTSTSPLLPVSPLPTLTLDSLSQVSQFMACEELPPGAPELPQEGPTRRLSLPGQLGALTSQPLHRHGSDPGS
Cl transport mod – KCC2 (human) Cl- transport modulation | Q9H2X9 | KCC2 cells, thallium flux FluoZin-2 fluorescence | B-score of Tl+ flux slope (higher = more flux/activation; lower = inhibition) at 10 µM | hit rate 2.2% among 190,000 | AID 1456;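 active means thallium flux slope and its plate-corrected score both differing from the plate sample mean at a set confidence after two filtering rounds, in either direction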;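 further: slope of fluorescence scaled to starting intensity during 10 to 20 s after thallium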
KCNQ1 act – potentiates or activates the human KCNQ1 potassium channel; CHO-K1 KCNQ1, thallium flux FluxOR fluorescence; active compounds read high; B-score at 10 µM; hit rate 0.35% among 310,000;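 active means fluorescence ratio B-score, a plate-corrected score, at least three library SD, with initial intensity B-score within 5 SD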
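assay system = KCNQ1-transfected CHO-K1 cells | medium = assay buffer with matched DMSO | probe or stimulus = depolarizing K+/Tl+ stimulus, K2SO4 and Tl2SO4 each 12.5 mM in 5x stock | dosing = single dose | incubation = dye 90 min, compound 20 min, room temperature | detection = kinetic FluxOR fluorescence, 10 s baseline plus 110 s post-stimulus | evaluation = ratio B score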
KCC2 secondary – confirmation of human KCC2 transport modulators | shares compounds with Cl transport mod | hit rate 15% among 3,700 | normalised thallium flux (F/F0 slope) at 10 µM | AID 1713 | HEK293-KCC2, thallium flux, FluoZin2 fluorescence; active compounds read high;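 active means thallium flux slope above the same plate's solvent-only control mean plus 3 SD; inconclusive means the two replicate wells disagree; inactive means no significant difference from solvent-only control wells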
KCC2 bumet counter – thallium flux despite bumetanide block in KCC2 cells, secondary assay 3. shares compounds with Cl transport mod. hit rate 49% among 3,700. normalized thallium flux at 10 µM. HEK293-KCC2 + bumetanide/ouabain, thallium flux FluoZin2; active compounds read high;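 active means thallium entry rate above the same plate's blocked-transporter control wells by more than 3 SD; inconclusive means the two repeat wells disagree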;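 further: raw slope of fluorescence over initial fluorescence between 10 and 20 s after thallium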
KCC2 secondary2 – KCC2 (human) modulation, second secondary assay | shares compounds with Cl transport mod | normalized thallium flux at 10 µM | AID 1715 | hit rate 23% among 3,700 | HEK293-KCC2, thallium flux FluoZin2 fluorescence; actives lie on both sides; F/F0 rise rate, 10–20 s post-thallium;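 active means thallium flux slope more than 3 SD above or below the plate's solvent-only control mean, mostly below; inconclusive means the two repeat wells disagreed; inactive means no significant shift from solvent-only controls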;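 further: raw slope with 0.1% DMSO as baseline and bumetanide as block control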
HEK counter1 – acts in parental HEK cells, KCC2 counter-screen; shares compounds with Cl transport mod; HEK293 parental cells, thallium flux FluoZin2, ouabain; baseline-ratio fluorescence slope, 10–20 s after thallium; thallium flux rate (normalised fluorescence) at 10 µM; hit rate 46% among 3,700;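 active means thallium flux rate significantly above the same plate's solvent-only control wells, beyond their mean plus 3 SD; inconclusive means the two replicate wells gave conflicting results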
KCC2 retest ouab – KCC2 (human) modulation, ouabain retest | shares compounds with Cl transport mod | HEK293-KCC2, thallium flux FluoZin2 fluorescence; bidirectional: low = inhibitor, high = activator | raw Tl+ flux slope (below DMSO = inhibition, above = activation) at 10 µM | hit rate 48% among 3,700 | AID 1717;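 active means thallium flux slope beyond 3 SD from same-plate DMSO control mean in most replicates, usually higher, sometimes lower; inconclusive means repeat tests gave conflicting results; inactive means no significant difference from controls in most replicates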;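 further: slope of initial-normalized fluorescence between seconds 10 and 20 after thallium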
HEK293 Tl flux2 – counter-screen for KCC2 modulators: effect in parental HEK293 cells; thallium flux slope at 10 µM; hit rate 33% among 3,700; thallium flux FluoZin-2 fluorescence slope; shares compounds with Cl transport mod;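 active means thallium flux slope above the same plate's solvent-control mean plus 3 SD in both duplicate wells; inconclusive means duplicate wells that disagreed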;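 further: run without ouabain in cells lacking the KCC2 cotransporter; slope of fluorescence scaled to its starting value between 10 and 20 s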
Numbers without * were called inactive; i = inactive; ? = inconclusive; nt = no result given. The list is not random: actives were taken first. Their share in the collection is about 4.1%.

SMILES	KCNK9 block	KCNQ1 inh	KCNK3 block	hERG protect	Cl transport mod	KCNQ1 act	KCC2 secondary	KCC2 bumet counter	KCC2 secondary2	HEK counter1	KCC2 retest ouab	HEK293 Tl flux2
CNC(=O)C(=O)Nc1nc(C23CC4CC(CC(C4)C2)C3)cs1	i	i	i	1	3.9*	i	0.0072	0.012*	0.028	0.013*	?	0.013*
O=C1Nc2ccccc2C1=Nc1ccccc1-c1ccccc1	nt	nt	i	nt	nt	nt	nt	nt	nt	nt	nt	nt
COc1ccc(/C=N/NC(=S)Nc2ccccc2)cc1	i	i	i	-2	9.1*	i	0.0094	0.031*	0.032	0.01*	?	0.0095
CCOC(=O)c1cnc2c(ccc3ccccc32)c1Cl	i	i	i	-6	nt	i	nt	nt	nt	nt	nt	nt
COc1cccc(C(=O)CSc2nnc(COc3cccc4cccnc34)o2)c1	i	i	i	-10	-3.5	i	nt	nt	nt	nt	nt	nt
N#Cc1cc2c([nH]c1=S)CCCCCC2	i	i	i	-5	6.4*	i	0.013*	0.022*	0.03	0.013*	?	?
COC(=O)CN1C(c2ccc(OC)cc2)=Nc2ccc(Cl)cc2C1c1ccccc1 (stereo not given)	i	i	i	-10	-1.2	i	nt	nt	nt	nt	nt	nt
O=C(CCNC(=O)Cn1ccc2ccccc2c1=O)NCCN1CCN(c2cccc(Cl)c2)CC1	i	i	i	-9	4.6*	i	0.0059	0.0042	0.03	0.0077	0.019	0.01
CCCCn1c(N)c(N(CCOC)C(=O)c2nn(CC)c(=O)c3ccccc23)c(=O)[nH]c1=O	i	i	i	-5	nt	i	nt	nt	nt	nt	nt	nt
O=C(N/N=C/c1ccc2c(c1)OCO2)C(O)c1ccccc1 (stereo not given)	i	i	i	-5	4.7*	i	0.0079	0.0068	0.03	0.0066	0.02	0.0099
CCCCn1nnnc1SCC(=O)NCc1ccco1	i	i	i	-3	4.5*	i	0.0086	0.0067	0.031	0.0073	0.021	?
O=[N+]([O-])c1ccc(/C=N/Nc2cc(Cl)nc(-c3ccccc3)n2)cc1	i	i	i	-10	-0.74	i	nt	nt	nt	nt	nt	nt
Cc1ccc(NC2=C(N3CCOCC3)C(=O)c3ccccc3C2=O)cc1	i	i	i	-12	nt	i	0.0055	0.005	0.026*	0.008	?	0.011
C=CCn1c(SCC#N)nc2c(c1=O)C(C)(C)Cc1ccccc1-2	i	i	i	-9	-0.13	i	0.0061	0.005	0.031	?	0.018	0.009
CCOCc1[nH]c(=S)[nH]c(=O)c1Cc1ccc(OCC(C)C)cc1	i	i	i	-5	22*	i	0.014*	0.061*	0.039	?	0.04*	?
CCn1c(/C=C2/C(=O)N(C)c3ccccc32)nc2ccccc2c1=O	i	i	i	-3	0.31	i	nt	nt	nt	nt	nt	nt
COc1ccc(Cl)cc1N1C(=N)SCC1=O	i	i	i	-6	1.6	i	nt	nt	nt	nt	nt	nt
O=C(Nc1ccccc1C(=O)Nc1ccccc1)c1ccccc1Br	i	i	i	-6	nt	i	nt	nt	nt	nt	nt	nt
Cn1nnnc1SCC1=C(C(=O)O)N2C(=O)C(NC(=O)C3CC3c3ccccc3)C2SC1 (stereo not given)	i	i	i	-7	-5.4*	i	0.0078	0.005	0.029	?	0.019	0.011
